# In the library only some 1.5% were active in any assay of this set; here they are far more common.
# A1 inh = caspase 3/7 activation in MEF A1-2A-BIM cells, primary screen, A1 inhibitor project, cell-based, luminescence, HTS; caspase activation, % (test concentration not listed); Caspase-Glo 3/7 luminescence, 3 h; percent of clofoctol response, vehicle zero; hit rate 0.066% among 330,000; AID 2462, 2010;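 active means over half of replicate activation scores above 10%, or exactly half above 10 with the replicate mean above 10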
# CSN deneddyl inh = inhibitors of CSN-mediated cullin deneddylation, primary screen, biochemical, fluorescence polarization, uHTS. Purified CSN, SCF-Nedd8-OG deneddylation. inhibition, % at 12.5 µM. COP9 signalosome complex subunit 5 (Homo sapiens), Q92905. hit rate 0.38% among 360,000. AID 651999, 2013;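 active means pattern-corrected inhibition above about 35%, with an unprinted fluorescence ratio check between 0.5 and 1.5, limit read from the data, passing the limit was not always enough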;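 further: 0% = enzyme with substrate and 100% = substrate without enzyme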
# Target sequence (Q92905 whole entry, looked up, one chain of several): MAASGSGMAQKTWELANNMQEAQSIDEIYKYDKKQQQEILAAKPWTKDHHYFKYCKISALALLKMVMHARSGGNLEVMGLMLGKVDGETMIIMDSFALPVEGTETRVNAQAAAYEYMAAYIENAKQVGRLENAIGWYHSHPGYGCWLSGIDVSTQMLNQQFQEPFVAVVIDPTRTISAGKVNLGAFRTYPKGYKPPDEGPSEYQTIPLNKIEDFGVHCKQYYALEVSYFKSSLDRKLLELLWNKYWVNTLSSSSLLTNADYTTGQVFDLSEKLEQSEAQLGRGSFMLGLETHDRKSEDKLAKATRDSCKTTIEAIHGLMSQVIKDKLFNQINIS
#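 Assay system: Purified human Csn5 enzyme expressed in HEK293T cells | Amount: Enzyme 0.24 nM | Measured by: Fluorescence polarization readout | Medium: Tris/NaCl/DTT buffer, pH 7.5 | Compound dosing: One concentration, 12.5 µM, 0.25% DMSO | Times: 90 min incubation of compound, enzyme and substrate at room temperature | Control set: no-enzyme wells high, enzyme-with-substrate wells low | Read-out: % inhibition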
# ZTA counter = counter-screen for EBNA-1 inhibitors: inhibitors of Epstein-Barr virus ZTA | P03206 | ZTA-DNA binding, fluorescence polarization | inhibition, % at 11 µM | hit rate 0.15% among 320,000 | AID 2234; in the data active means inhibition above about 33%
# Target sequence (P03206 whole entry, looked up): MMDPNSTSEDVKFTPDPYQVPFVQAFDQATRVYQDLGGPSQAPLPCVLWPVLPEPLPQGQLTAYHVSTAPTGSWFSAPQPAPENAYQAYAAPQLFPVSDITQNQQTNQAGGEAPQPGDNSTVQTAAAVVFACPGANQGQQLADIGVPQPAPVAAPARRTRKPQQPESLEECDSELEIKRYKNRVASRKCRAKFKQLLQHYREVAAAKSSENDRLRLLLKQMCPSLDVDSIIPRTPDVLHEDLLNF
# LANA-H2A inh = blockers of LANA interaction with H2A/H2B – biochemical, FP readout, HTS, primary screen; Protein LANA1 (Human herpesvirus 8 type P (isolate GK18)), Q9QR71; cell-free LANA-H2A/H2B peptide, fluorescence polarization; inhibition, % (no concentration beside the values); hit rate 0.6% among 320,000; in the data active means inhibition mostly above about 10%, no sharp cut-off; inactive means mostly below about 6.7%
# EBNA-1 inh = EBNA-1 DNA-binding inhibitors, primary screen, biochemical, fluorescence polarization; inhibition, % at 14.8 µM; hit rate 0.34% among 300,000; AID 1950, 2009; in the data active means inhibition above about 28%
# HNF4A DNA FP = change in binding of human HNF4A to DNA, primary screen, biochemical, fluorescence polarization, FITC-DNA | Hepatocyte nuclear factor 4-alpha (Homo sapiens), P41235 | 1 h | activity change, % at 10 µM | hit rate 0.3% among 360,000 | AID 1224865, 2016; in the data active means activity change above about 30%, passing the limit was not always enough
# * marks the source's active call; other numbers are inactive results; ? = inconclusive; · = no result given; + = active, no number; ! = a repeat was not active.
SMILES,A1 inh,CSN deneddyl inh,ZTA counter,LANA-H2A inh,EBNA-1 inh,HNF4A DNA FP
C/C(=N\NC(=S)NCCc1ccccc1)c1ccc(C)cc1,-1,2,-8,-1,16,-3
O=c1[nH]c2c(s1)C=Nc1ccccc1N2,0,-62,9,38*,6,-99
CCc1cc(/C(Cc2ccccn2)=N\Nc2ccccc2)c(O)cc1O,-1,-1,-12,1,3,-5
CC(C)CC(NC(=O)c1ccc(Cl)cc1)C(=O)OCC(=O)c1ccc2c(c1)NC(=O)CO2 (stereo not drawn),15*,-3,-20,3,11,0
CC(C)=CCN1CCN(Cc2coc3ccc(C)cc3c2=O)CC1CCO (stereo not drawn),0,-1,-11,0,2,51*
Cn1c(-c2ccsc2)c(-c2cccs2)c2cc(Br)ccc21,2,5,14,5,·,-2
COc1ccc(NS(=O)(=O)c2cccc(C(=O)NNC(=O)CNC(=O)c3ccco3)c2)cc1,0,0,12,3,11,3
CC(C)CCNC(=O)CCCCn1c(=O)[nH]c2ccsc2c1=O,?,-2,9,6,7,-2
N=c1c(S(=O)(=O)c2ccc(Cl)cc2)cc2c(=O)n3ccccc3nc2n1Cc1ccco1,0,40*,-9,4,-5,5
NC1=NC[C@H](Cc2ccccc2)N1CCCCC1CCCCC1,0,7,-20,-3,-11,1
O=C(CCCSc1ccccc1)Nc1nc(-c2ccco2)c(-c2ccco2)s1,0,43*,-2,·,-3,8
O=C(Nc1ccnn1C1CCN(CC2CC=CCC2)CC1)c1ccccc1 (stereo not drawn),·,-3,·,·,·,-8
CCn1nnc2cc(C(=O)Nc3cc(OC)cc(OC)c3)ccc21,1,-4,-17,-2,5,10
COc1ccccc1CCn1cnc2c3cc(C)ccc3n(C)c2c1=O,0,-2,16,24*,2,-1
CN(CC(=O)Nc1ccc(Cl)cc1)C1=NS(=O)(=O)c2ccccc21,1,-1,2,27*,·,-1
O=C(Cn1c(=O)n(Cc2ccco2)c(=O)c2c3c(sc21)CCCCC3)Nc1ccccc1,-2,48,10,-6,-8,-23
Cc1ccc(CNC(=O)CCCn2c(=O)c3ccccc3n(CC(=O)NCc3ccco3)c2=O)cc1,0,-5,-4,-3,1,-2
Oc1ccc(/C=N/N2CCN(C3c4ccccc4-c4ccccc43)CC2)cc1O,29*,5,-7,3,-12,-3
Cc1ccc2nc(NCC(N)=O)nc(-c3ccccc3)c2c1,-1,·,-5,1,-10,·
CC(=O)N1CCN=C1SCc1cccc(C)c1,-1,0,4,7,0,4
O=C(O)C1Nc2c(O)cc(Cl)c([N+](=O)[O-])c2C2C=CCC12 (stereo not drawn),0,83,90*,9,58*,-77
Cc1nn(-c2ccccc2)c(C)c1/C=N/NC(=O)CSc1nc2ccccc2c(=O)n1-c1ccc(Br)cc1,7.1*,2,1,-11,-1,2
CCOc1ccc(C(=O)COC(=O)c2nn(CC)c(=O)c3ccccc23)cc1,-1,3,0,13*,·,1
O=C(NCc1nnc(SCC(=O)N2CCN(c3ccccc3)CC2)o1)c1c(F)cccc1F,?,-1,1,0,-15,-1
O=C(/C=C/c1ccc(Cl)cc1)c1ccc([N+](=O)[O-])o1,9.9*,14,8,6,8,0
SMILES,A1 inh,CSN deneddyl inh,ZTA counter,LANA-H2A inh,EBNA-1 inh,HNF4A DNA FP
Cc1ccc(-c2nnc(SCC(=O)N/N=C/c3ccc(C(=O)O)cc3)n2C2CCCCC2)cc1,1,2,-2,12*,-3,3
Cc1ccn2c(=O)nc(SCC(=O)Nc3ccc4c(c3)OCCO4)nc2c1,0,-5,-5,3,-1,-1
CN(C)C(=O)c1cccc(-c2cnc3c(NC=O)cc(-c4ccccc4F)cn23)c1,·,-4,·,·,·,-1
Nc1cc(-c2ccccc2)nn1S(=O)(=O)c1ccc(Br)cc1,0,+,-1,-7,-1,2
COc1ccc(/C=C/C(=O)Nc2nnc(C(C)C)s2)cc1OC,1,-3,0,20*,-2,-2
O=C1NC(=Nc2ccccc2)S/C1=C\c1ccccc1,-1,1,9,2,3,-1
Cc1ccc(S(=O)(=O)N(C)CCN(C)S(=O)(=O)c2ccc(C)cc2)cc1,·,1,·,·,·,-3
O=C(COC(=O)c1cncc(Br)c1)NCc1ccccc1,0,-3,3,1,0,0
COc1ccc(NC(=O)CCc2nnc3ccc(NCc4ccco4)nn23)cc1,0,0,-20,12,-3,1
CCCCC(=O)OCc1c(-c2cccc(OC)c2)ncc2ccccc12,0,-1,-18,-4,·,-2
O=C(O)c1ccc(CS(=O)c2cccc(C(F)(F)F)c2)o1 (stereo not drawn),0,-8,-6,119*,-5,-1
Brc1ccc2c(c1)C(c1ccc(N3CCOCC3)cc1)=NNC(c1cccs1)=N2,-1,14,16,-1,4,37*
COc1ccc(N/C=C/C(=O)c2ccc(Cl)cc2)cc1,-4,-3,13,33*,1,-1
CC(=O)Nc1ccc(S(=O)(=O)NC2=C(N3CCN(Cc4ccccc4)CC3)C(=O)c3ccccc3C2=O)cc1,0,-4,1,+,-1,-2
CN1CCc2c(sc(/N=C/c3c[nH]c4ccccc34)c2C(N)=O)C1,0,115*,-2,-42,2,32
Cc1cccc(C)c1OCc1cc(C(=O)NC2CCC(O)CC2)no1 (stereo not drawn),0,4,25,21*,-2,-1
Nc1c(C(=O)O)sc2nc(-c3ccccc3)cc(-c3ccccc3)c12,0,2,-9,4,-8,18
CC(C)NC(=O)C(=O)NCCc1ccc(Cl)cc1,0,-2,-6,3,-12,3
Cc1ccc(-n2nnnc2SCC(=O)c2c(N)n(C3CC3)c(=O)[nH]c2=O)cc1,-1,-4,-15,17*,·,2
COCc1cn(CC(C)n2c(=O)c3ccccc3n2Cc2cc(C(C)C)no2)nn1 (stereo not drawn),·,2,·,·,·,0
COc1ccc2c(C)cc3n[nH]c(=S)n3c2c1,1,-2,-3,5,1,-3
CCOC(=O)C1=CN(Cc2ccco2)S(=O)(=O)N(C)C1c1ccc2ccccc2c1 (stereo not drawn),·,-1,·,·,·,-1
CCN(CC)c1ccc2cc(-c3nc4ccccc4[nH]3)c(=O)oc2c1,-8,-72,2,27*,1,-87
